A word on the IC50: it is the concentration that inhibits the measured activity by half.

Experimental findings from ChEMBL document CHEMBL1138306, “New antioxidant polyphenols from the medicinal mushroom Inonotus obliquus” (Bioorg Med Chem Lett, 2007) are described below.

Assay type in all cases: functional
Test [1] in a line: Antioxidant activity assessed as superoxide radical scavenging activity by xanthine oxidase method. The gist of the method:
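Superoxide generated by xanthine/xanthine oxidase in 50 mM potassium phosphate buffer (pH 7.8) containing 1 mM EDTA, 0.04 mM NBT, 0.18 mM xanthine and 250 mU/mL xanthine oxidase. Samples tested at a series of concentrations. Incubation 30 min at 37 C in the dark. Superoxide reduction of NBT to blue formazan used as read-out. IC50 determined.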

The nature of test [2]: Ratio of IC50 for drug to trolox for ABTS radical scavenging activity. The gist of the method:
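ABTS radical cation made from 7 mM aqueous ABTS stock reacted with 2.45 mM potassium persulfate, left 12 h in the dark. Radical solution mixed with samples in ethanol. Absorbance read at 734 nm up to 6 min after mixing. IC50 expressed relative to trolox.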

Test [3] can be described thus: Ratio of IC50 for drug to trolox for DPPH radical scavenging activity. A general note: Loss of DPPH colour is used to gauge radical scavenging.

For the compound `CC1=CC(=O)C2(O1)C(c1cc3oc(=O)c4cc(O)c(O)cc4c3c(=O)o1)=Cc1cc(O)c(O)cc12` (stereo unspecified) [PHELLIGRIDIN E], the half-inhibitory concentration (IC50) in test [1] stood at 120 µM. The Ratio IC50 in test [2] is 0.4; in test [3] it was 1.57.
The like results for `Cc1cc(=O)cc(-c2cc(O)c(O)cc2-c2c(O)cc(/C=C/c3ccc(O)c(O)c3)oc2=O)o1` were, in that order, 97.6 µM, 0.65 and 0.82.
The corresponding values for `CC(=O)C1(O)C(c2cc3oc(=O)c4cc(O)c(O)cc4c3c(=O)o2)=Cc2cc(O)c(O)cc21` (stereo unspecified) are 90.8 µM, 0.58 and 1.42.
Take `O=C(O)/C=C/c1ccc(O)c(O)c1` [CAFFEIC ACID]: the half-maximal inhibitory concentration (IC50) in test [1] amounted to 10.2 µM. Also, the Ratio IC50 in test [2] stood at 0.66; in test [3], 0.41.
The like results for `O=C1C=C(/C=C/c2ccc(O)c(O)c2)OC12C(c1cc3oc(=O)c4cc(O)c(O)cc4c3c(=O)o1)=Cc1cc(O)c(O)cc12` (stereo unspecified) [PHELLIGRIDIN G] were, in that order, 92.3 µM, 0.43 and 1.48.
The like results for `O=c1oc(/C=C/c2ccc(O)c(O)c2)cc(O)c1-c1cc(O)c(O)cc1/C=C/c1cc2oc(=O)c3cc(O)c(O)cc3c2c(=O)o1` [PHELLIGRIDIN I] were, in that order, 93.6 µM, 0.43 and 1.45.
The like results for `O=c1oc2cc(/C=C/c3ccc(O)c(O)c3)oc(=O)c2c2cc(O)c(O)cc12` [PHELLIGRIDIN D] were, in that order, 85.5 µM, 0.33 and 1.51.
